# *1 amine or outer side, *2 acyl side, *3 side chain or, on linkers, in order; H or OH if unused. Where a SMILES comes first, the peptide text is derived from it. [ ]: non-standard residue; d: D form. X6 = CCC(=O)NCCCCNC(=O)/N=C(/N)NCCC[C@H](N[*:1])C(=O)[*:2]; X3 = NCCOCCOCCNC(=O)/N=C(\N)NCCC[C@H](N[*:1])C(=O)[*:2]; X2 = NCCCCNC(=O)/N=C(\N)NCCC[C@H](N[*:1])C(=O)[*:2]; X7 = NCCCCNC(=O)/N=C(/N)NCCC[C@H](N[*:1])C(=O)[*:2]
# Tests used:
# [1] = Chemical stability of compound at 150 uM at pH 7 at 21 degC after 24 to 48 hrs by reversed-phase HPLC analysis; assay type: physicochemical; details: buffer, pH 7, 150 µM
# Method in brief: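 Peptide incubated in phosphate buffer (PBS), pH 7.0, 21 °C, for 24 or 48 h. Remaining intact peptide assessed from reversed-phase HPLC chromatograms.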
# [2] = Drug degradation in human HT-29 cells at 50 uM after 2 hrs by reversed-phase HPLC analysis; assay type: ADME, cell-based; details: read-out: Drug degradation
# Method in brief: (§1)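 Stability tested under binding-assay conditions for up to 6 h: AT1 ligands with CHO-hAT1 cells and NTSR1 ligands with HT-29 cells. Samples analysed by reversed-phase HPLC chromatography.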
# [3] = biological target: T1, Type-1 angiotensin II receptor (Homo sapiens, UniProt P30556); assay: Agonist activity at human AT1 receptor transfected in CHO cells co-expressing Galpha16-mtAEQ assessed as induction of intracellular Ca2+ mobilization by bioluminescence assay; assay type: functional, cell-based
# T1 sequence (P30556 whole entry): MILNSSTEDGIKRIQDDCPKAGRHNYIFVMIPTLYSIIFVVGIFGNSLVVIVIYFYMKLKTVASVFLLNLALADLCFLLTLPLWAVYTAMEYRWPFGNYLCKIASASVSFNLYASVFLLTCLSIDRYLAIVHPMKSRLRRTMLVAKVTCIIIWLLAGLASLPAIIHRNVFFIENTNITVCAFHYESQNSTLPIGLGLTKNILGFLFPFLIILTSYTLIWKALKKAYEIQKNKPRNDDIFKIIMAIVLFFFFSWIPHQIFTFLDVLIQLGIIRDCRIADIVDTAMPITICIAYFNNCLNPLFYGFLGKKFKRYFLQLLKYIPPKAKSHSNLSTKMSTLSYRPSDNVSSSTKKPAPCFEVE
# [4] = Chemical stability of compound at 200 uM at pH 7 at 21 degC after 24 to 48 hrs by reversed-phase HPLC analysis; assay type: physicochemical; details: buffer, pH 7, 200 µM
# Method in brief: (§2)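 Peptide incubated in phosphate buffer (PBS), pH 7.0, 21 °C, for 24 or 48 h. Remaining intact peptide assessed by reversed-phase HPLC chromatograms.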
# [5] = biological target: T1, Type-1 angiotensin II receptor; assay: Displacement of [3H]-Asp-{Nomega-[N-(4-propanoylaminobutyl)aminocarbonyl]}Arg-ValTyr-Ile-His-Pro-Phe-OH Tris(hydrotrifluoroacetate) from human AT1 receptor transfected in CHO cells co-expressing Galpha16-mtAEQ after 2 hrs by liquid scintillation counting; assay type: cell-based
# [6] = biological target: T2, Neurotensin receptor type 1 (Homo sapiens, UniProt P30989); assay: Displacement of [3H]-{Nomega-[N-(4-propanoylaminobutyl)aminocarbonyl]}Arg-Arg-ProTyr-Ile-Leu-OH Tris(hydrotrifluoroacetate) from NTSR1 in human HT-29 cells after 2 hrs by liquid scintillation counting; assay type: cell-based
# [7] = biological target: Neuropeptide FF receptor 2 (Homo sapiens, UniProt Q9Y5X5); assay: Displacement of [3H]EYE from human NPFF2 receptor expressed in CHO cell membranes after 1 hr by liquid scintillation spectrophotometric counting
# [8] = biological target: Neurotensin receptor type 2 (Homo sapiens, UniProt O95665); assay: Displacement of [3H]NT(8 to 13 residues) from human NTSR2 expressed in HEK293 cell membranes
# [9] = biological target: T2, Neurotensin receptor type 1; assay: Displacement of [3H]-{Nomega-[N-(4-propanoylaminobutyl)aminocarbonyl]}Arg-Arg-ProTyr-Ile-Leu-OH Tris(hydrotrifluoroacetate) from human NTSR1 transfected in CHO cells co-expressing Galpha16-mtAEQ after 2 hrs by liquid scintillation counting; assay type: cell-based
# [10] = biological target: T2, Neurotensin receptor type 1; assay: Agonist activity at NTSR1 in human HT-29 cells assessed as induction of intracellular Ca2+ mobilization by fura-2 dye-based spectrofluorimetric analysis; assay type: functional, cell-based
# [11] = Chemical stability of compound at 120 uM at pH 7 at 21 degC after 24 to 48 hrs by reversed-phase HPLC analysis; assay type: physicochemical; details: buffer, pH 7, 120 µM; method in brief: as §2
# [12] = Drug degradation in CHO cells expressing human AT1 receptor at 50 uM after 2 hrs by reversed-phase HPLC analysis; assay type: ADME, cell-based, Cricetulus griseus; details: chinese hamster, read-out: Drug degradation; method in brief: as §1
# T2 sequence (P30989 whole entry): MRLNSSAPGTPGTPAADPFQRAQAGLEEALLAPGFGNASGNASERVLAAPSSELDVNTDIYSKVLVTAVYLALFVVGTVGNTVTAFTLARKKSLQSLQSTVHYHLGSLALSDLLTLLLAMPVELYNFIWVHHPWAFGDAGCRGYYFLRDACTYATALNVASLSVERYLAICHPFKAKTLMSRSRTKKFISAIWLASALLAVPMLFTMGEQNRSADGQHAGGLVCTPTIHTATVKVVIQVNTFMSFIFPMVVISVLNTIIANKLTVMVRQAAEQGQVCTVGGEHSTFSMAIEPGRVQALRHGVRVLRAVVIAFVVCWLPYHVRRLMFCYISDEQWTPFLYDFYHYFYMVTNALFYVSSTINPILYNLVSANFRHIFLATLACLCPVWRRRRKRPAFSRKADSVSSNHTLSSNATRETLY
# Neuropeptide FF receptor 2, sequence (Q9Y5X5 whole entry, the tested form may be a part): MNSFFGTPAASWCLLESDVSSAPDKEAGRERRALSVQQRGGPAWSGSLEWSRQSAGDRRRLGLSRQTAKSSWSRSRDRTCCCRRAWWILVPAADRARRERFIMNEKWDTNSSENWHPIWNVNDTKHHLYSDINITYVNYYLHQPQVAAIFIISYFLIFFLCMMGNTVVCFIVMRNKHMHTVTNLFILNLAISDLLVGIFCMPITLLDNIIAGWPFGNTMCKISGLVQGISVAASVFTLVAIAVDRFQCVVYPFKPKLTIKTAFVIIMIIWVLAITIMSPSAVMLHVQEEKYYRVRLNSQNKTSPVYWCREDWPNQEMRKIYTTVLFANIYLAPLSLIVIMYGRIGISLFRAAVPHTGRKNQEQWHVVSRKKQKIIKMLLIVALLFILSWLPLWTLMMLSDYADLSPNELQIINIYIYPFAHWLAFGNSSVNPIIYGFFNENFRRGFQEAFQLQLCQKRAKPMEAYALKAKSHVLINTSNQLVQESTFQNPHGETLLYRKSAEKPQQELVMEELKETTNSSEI
# Neurotensin receptor type 2, sequence (O95665 whole entry, the tested form may be a part): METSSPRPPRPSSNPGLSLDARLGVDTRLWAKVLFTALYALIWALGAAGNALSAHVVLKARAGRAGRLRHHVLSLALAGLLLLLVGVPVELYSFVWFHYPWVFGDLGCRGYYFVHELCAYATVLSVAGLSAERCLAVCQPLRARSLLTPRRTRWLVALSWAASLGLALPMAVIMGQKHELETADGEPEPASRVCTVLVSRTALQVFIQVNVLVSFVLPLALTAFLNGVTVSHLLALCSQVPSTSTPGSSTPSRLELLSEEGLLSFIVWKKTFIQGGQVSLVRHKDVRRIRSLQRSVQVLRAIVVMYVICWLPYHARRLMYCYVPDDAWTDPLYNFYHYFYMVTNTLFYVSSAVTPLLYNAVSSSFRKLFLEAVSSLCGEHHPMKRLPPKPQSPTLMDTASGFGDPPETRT
smiles,measurement,setting,value
CC[C@H](C)[C@H](NC(=O)[C@H](Cc1ccc(O)cc1)NC(=O)[C@@H]1CCCN1C(=O)[C@H](CCCNC(=N)N)NC(=O)[C@@H](N)CCCN/C(N)=N/C(=O)NCCCCNC(=O)CCCCCN1\C(=C/C=C/C=C/C2=[N+](C)c3ccccc3C2(C)C)C(C)(C)c2ccccc21)C(=O)N[C@@H](CC(C)C)C(=O)O.O=C(O)C(F)(F)F.O=C(O)C(F)(F)F.O=C(O)C(F)(F)F.O=C(O)C(F)(F)F.[Br-],Stability,[1],Stable
CCC(=O)NCCOCCOCCNC(=O)/N=C(\N)NCCC[C@H](N)C(=O)N[C@@H](CCCNC(=N)N)C(=O)N1CCC[C@H]1C(=O)N[C@@H](Cc1ccc(O)cc1)C(=O)N[C@H](C(=O)N[C@@H](CC(C)C)C(=O)O)[C@@H](C)CC,"metabolised at 2 h, 50 µM",[2],< 5.5%
CC[C@H](C)[C@H](NC(=O)[C@H](Cc1ccc(O)cc1)NC(=O)[C@@H](NC(=O)[C@H](CCCN/C(N)=N/C(=O)NCCCCN)NC(=O)[C@@H](N)CC(=O)O)C(C)C)C(=O)N[C@@H](Cc1cnc[nH]1)C(=O)N1CCC[C@H]1C(=O)N[C@@H](Cc1ccccc1)C(=O)O.O=C(O)C(F)(F)F.O=C(O)C(F)(F)F.O=C(O)C(F)(F)F.O=C(O)C(F)(F)F (H-D[X2]VYIHPF-OH),EC50,[3],1.4 nM
same,Stability,[4],Stable
same,IC50,[5],6.17 nM
same,Ki,[5],2.1 nM
CC[C@H](C)[C@H](NC(=O)[C@H](Cc1ccc(O)cc1)NC(=O)[C@@H]1CCCN1C(=O)[C@H](CCCNC(=N)N)NC(=O)[C@@H](N)CCCN/C(N)=N/C(=O)NCCOCCOCCN)C(=O)N[C@@H](CC(C)C)C(=O)O (H-[X3]RPYIL-OH),Ki,[6],0.26 nM
CCC(=O)NCCCCNC(=O)/N=C(/N)NCCC[C@H](NC(=O)[C@H](CCC(N)=O)NC(=O)[C@@H]1CCCN1C(=O)[C@H](C)NC(=O)[C@H](C)NC(=O)[C@H](CC(C)C)NC(=O)[C@H](CO)NC(=O)[C@H](Cc1c[nH]c2ccccc12)NC(=O)[C@H](Cc1ccc(O)cc1)NC(=O)[C@@H](N)CCC(=O)O)C(=O)N[C@@H](Cc1ccccc1)C(N)=O.O=C(O)C(F)(F)F.O=C(O)C(F)(F)F (H-EYWSLAAPQ[X6]F-NH2),Ki,[7],41 nM
same,Stability,[4],Stable
CC[C@H](C)[C@H](NC(=O)[C@H](Cc1ccc(O)cc1)NC(=O)[C@@H]1CCCN1C(=O)[C@H](CCCNC(=N)N)NC(=O)[C@@H](N)CCCN/C(N)=N/C(=O)NCCCCN)C(=O)N[C@@H](CC(C)C)C(=O)O.O=C(O)C(F)(F)F.O=C(O)C(F)(F)F.O=C(O)C(F)(F)F.O=C(O)C(F)(F)F (H-[X2]RPYIL-OH),IC50,[6],1.35 nM
same,Ki,[6],0.47 nM
same,Ki,[8],0.74 nM
same,Stability,[4],Stable
same,Ki,[9],0.69 nM
same,EC50,[10]; read-out: EC50,1.7 nM
same,EC50,[10]; read-out: pEC50 (converted),1.55 nM
CC(C)C[C@H](NC(=O)[C@H](CO)NC(=O)[C@H](Cc1c[nH]c2ccccc12)NC(=O)[C@H](Cc1ccc(O)cc1)NC(=O)[C@@H](N)CCC(=O)O)C(=O)N[C@@H](C)C(=O)N[C@@H](C)C(=O)N1CCC[C@H]1C(=O)N[C@@H](CCC(N)=O)C(=O)N[C@@H](CCCN/C(N)=N\C(=O)NCCCCN)C(=O)N[C@@H](Cc1ccccc1)C(N)=O.O=C(O)C(F)(F)F.O=C(O)C(F)(F)F.O=C(O)C(F)(F)F (H-EYWSLAAPQ[X7]F-NH2),Ki,[7],27 nM
same,Stability,[4],Stable
CC[C@H](C)[C@H](NC(=O)[C@H](Cc1ccc(O)cc1)NC(=O)[C@@H](NC(=O)[C@H](CCCN/C(N)=N/C(=O)NCCCCNC(=O)CCCCCN1\C(=C/C=C/C=C/C2=[N+](C)c3ccccc3C2(C)C)C(C)(C)c2ccccc21)NC(=O)[C@@H](N)CC(=O)O)C(C)C)C(=O)N[C@@H](Cc1cnc[nH]1)C(=O)N1CCC[C@H]1C(=O)N[C@@H](Cc1ccccc1)C(=O)O.O=C(O)C(F)(F)F.O=C(O)C(F)(F)F.O=C(O)C(F)(F)F.O=C(O)C(F)(F)F.[Br-],Stability,[11],Stable
CCC(=O)NCCOCCOCCNC(=O)/N=C(\N)NCCC[C@H](NC(=O)[C@@H](N)CC(=O)O)C(=O)N[C@H](C(=O)N[C@@H](Cc1ccc(O)cc1)C(=O)N[C@H](C(=O)N[C@@H](Cc1cnc[nH]1)C(=O)N1CCC[C@H]1C(=O)N[C@@H](Cc1ccccc1)C(=O)O)[C@@H](C)CC)C(C)C,"metabolised at 2 h, 50 µM",[12],< 5.5%

# From ChEMBL document CHEMBL3784921, “Mimicking of Arginine by Functionalized N(ω)-Carbamoylated Arginine As a New Broadly Applicable Approach to Labeled Bioactive Peptides: High Affinity Angiotensin, Neuropeptide Y, Neuropeptide FF, and Neurotensin Receptor Ligands As Examples” (J Med Chem, 2016)
